Experimental data as given in ChEMBL document CHEMBL3870349, “Novel 3-methylindoline inhibitors of EZH2: Design, synthesis and SAR” (Bioorg Med Chem Lett, 2017).
In brackets after ≈: the same amount, converted by molar mass.

Assays:
[1] = molecular target: Histone-lysine N-methyltransferase EZH2 (Homo sapiens, UniProt Q15910); test: Inhibition of human wild type EZH2 using histone H3 as substrate after 1 hr in presence of 3H-SAM by filter paper detection analysis
Outline: (§1)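 Each HMT complex was incubated with 3H-SAM (tritiated S-adenosyl-L-methionine) and histone H3 as substrate. An IC50 curve was generated for each compound.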

[2] = Kinetic solubility of compound in PBS buffer at pH 7.4 after 1 hr by micro-plate nephelometric analysis; assay type: physicochemical; settings: read-out: Kinetic_solubility
[3] = molecular target: T1, Histone-lysine N-methyltransferase EZH1 (Homo sapiens, UniProt Q92800); test: Inhibition of human EZH1 complex using histone H3 as substrate after 1 hr in presence of 3H-SAM by filter paper detection analysis; outline: as §1
T1 sequence (Q92800 whole entry): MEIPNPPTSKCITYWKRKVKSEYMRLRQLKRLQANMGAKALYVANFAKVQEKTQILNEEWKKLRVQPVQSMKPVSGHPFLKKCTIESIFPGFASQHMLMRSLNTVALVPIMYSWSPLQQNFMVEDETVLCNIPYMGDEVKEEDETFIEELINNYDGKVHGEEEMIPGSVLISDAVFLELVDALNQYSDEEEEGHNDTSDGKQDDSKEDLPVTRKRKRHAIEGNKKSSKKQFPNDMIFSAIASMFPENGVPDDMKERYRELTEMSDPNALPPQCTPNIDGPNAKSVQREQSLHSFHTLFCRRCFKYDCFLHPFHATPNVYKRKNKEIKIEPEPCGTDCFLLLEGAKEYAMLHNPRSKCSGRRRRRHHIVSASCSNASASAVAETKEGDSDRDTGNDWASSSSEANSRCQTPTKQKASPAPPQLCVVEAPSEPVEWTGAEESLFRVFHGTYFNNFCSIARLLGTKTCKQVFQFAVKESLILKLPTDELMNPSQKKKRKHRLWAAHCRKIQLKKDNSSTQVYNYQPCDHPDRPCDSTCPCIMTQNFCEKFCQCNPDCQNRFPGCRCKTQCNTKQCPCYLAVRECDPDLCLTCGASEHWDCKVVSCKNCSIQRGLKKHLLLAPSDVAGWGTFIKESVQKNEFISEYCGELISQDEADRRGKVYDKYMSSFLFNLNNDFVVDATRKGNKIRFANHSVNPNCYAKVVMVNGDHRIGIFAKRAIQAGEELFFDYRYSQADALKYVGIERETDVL

[4] = molecular target: Histone-lysine N-methyltransferase EZH2 (Homo sapiens, UniProt Q15910, Y641F); test: Inhibition of human EZH2 Y641F mutant using histone H3 as substrate after 1 hr in presence of 3H-SAM by filter paper detection analysis; outline: as §1
[5] = Oxidative metabolic stability in human liver microsomes assessed as amount of parent compound remaining at 1 uM after 30 mins by LC-MS/MS; assay type: ADME; settings: read-out: Stability
[6] = Oxidative metabolic stability in mouse liver microsomes assessed as amount of parent compound remaining at 1 uM after 30 mins by LC-MS/MS; assay type: ADME; settings: read-out: Stability

Histone-lysine N-methyltransferase EZH2 (Homo sapiens, UniProt Q15910), sequence (Q15910 whole entry): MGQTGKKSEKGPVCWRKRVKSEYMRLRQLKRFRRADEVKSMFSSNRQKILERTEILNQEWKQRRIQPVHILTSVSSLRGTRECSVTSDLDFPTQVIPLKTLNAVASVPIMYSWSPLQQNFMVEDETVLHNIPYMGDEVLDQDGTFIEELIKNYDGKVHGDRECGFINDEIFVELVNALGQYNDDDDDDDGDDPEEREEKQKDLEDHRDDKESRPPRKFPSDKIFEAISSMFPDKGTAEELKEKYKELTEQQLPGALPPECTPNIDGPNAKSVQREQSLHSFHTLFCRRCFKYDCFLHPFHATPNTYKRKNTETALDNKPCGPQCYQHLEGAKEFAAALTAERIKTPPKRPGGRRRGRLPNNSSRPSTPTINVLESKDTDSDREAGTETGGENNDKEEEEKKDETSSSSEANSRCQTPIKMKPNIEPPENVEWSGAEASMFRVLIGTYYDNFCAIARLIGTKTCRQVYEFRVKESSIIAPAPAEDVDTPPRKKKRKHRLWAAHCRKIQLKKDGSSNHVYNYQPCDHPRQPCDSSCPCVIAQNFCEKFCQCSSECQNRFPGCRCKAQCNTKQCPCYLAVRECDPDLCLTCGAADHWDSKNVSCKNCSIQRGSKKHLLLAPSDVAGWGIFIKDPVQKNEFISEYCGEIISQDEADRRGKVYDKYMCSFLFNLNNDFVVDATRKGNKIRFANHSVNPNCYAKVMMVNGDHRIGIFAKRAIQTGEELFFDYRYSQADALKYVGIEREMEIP
Histone-lysine N-methyltransferase EZH2 (Homo sapiens, UniProt Q15910, Y641F), sequence (Q15910 whole entry Y641F): as the sequence (Q15910 whole entry) above, with Y641F counted along it

## Cc1cc(C)c(CNC(=O)c2cc(-c3ccc(CN4CCOCC4)cc3)cc3c2C(C)CN3CC2CC2)c(=O)[nH]1 (stereo in doubt; 31e2)
[1]
  IC50: 15200 nM

## Cc1cc(C)c(CNC(=O)c2cc(C#N)cc3c2CCN3C2CCCC2)c(=O)[nH]1
[1]
  IC50: 571 nM

## Cc1cc(C)c(CNC(=O)c2cc(-c3ccc(CN4CCOCC4)cc3)cc3c2CCN3C2CCOCC2)c(=O)[nH]1
[1]
  IC50: 237 nM

## Cc1cc(C)c(CNC(=O)c2cc(-c3ccc(CN4CCOCC4)cc3)cc3c2C(C)CN3C(C)C)c(=O)[nH]1 (stereo in doubt; 30e2)
[1]
  IC50: 4140 nM

## Cc1cc(C)c(CNC(=O)c2cc(-c3ccc(N4CCNCC4)nc3)cc3c2C(C)CN3C2CCCC2)c(=O)[nH]1 (stereo in doubt; 40e2)
[1]
  IC50: 378 nM

## Cc1cc(C)c(CNC(=O)c2cc(-c3cnc(N4CCNCC4)nc3)cc3c2C(C)CN3C2CCOCC2)c(=O)[nH]1 (stereo in doubt; 45e2)
[1]
  IC50: 2160 nM

## Cc1cc(C)c(CNC(=O)c2cc(-c3cnc(N4CCNCC4)nc3)cc3c2C(C)CN3C2CCOCC2)c(=O)[nH]1 (stereo in doubt; 45e1)
[1]
  IC50: 98 nM

## Cc1cc(C)c(CNC(=O)c2cc(-c3ccc(N4CCNCC4)nc3)cc3c2C(C)CN3C2CCOCC2)c(=O)[nH]1 (stereo in doubt; 41e1)
[2]
  solubility kinetic at 1 h: 75 µM (≈ 41.8 µg/mL)
[3]
  IC50: 1980 nM
[4]
  IC50: 578 nM
[1]
  IC50: 11 nM
[5]
  remaining at 0.5 h, 1 µM: 83%
[6]
  remaining at 0.5 h, 1 µM: 95%

## Cc1cc(C)c(CNC(=O)c2cc(C#N)cc3c2CCN3C(C)C)c(=O)[nH]1
[1]
  IC50: 26600 nM

## Cc1cc(C)c(CNC(=O)c2cc(-c3cnc(N4CCNCC4)c4ccccc34)cc3c2C(C)CN3C2CCOCC2)c(=O)[nH]1 (stereo in doubt; 36e1)
[3]
  IC50: 1560 nM
[4]
  IC50: 304 nM
[1]
  IC50: 17 nM

## Cc1cc(C)c(CNC(=O)c2cc(-c3ccc(N4CCNCC4)nc3)cc3c2C(C)CN3C2CCCC2)c(=O)[nH]1 (stereo in doubt; 40e1)
[3]
  IC50: 1350 nM
[4]
  IC50: 505 nM
[1]
  IC50: 21 nM

## Cc1cc(C)c(CNC(=O)c2cc(C#N)cc3c2C(C)CN3C(C)C)c(=O)[nH]1 (stereo in doubt; 27e1)
[3]
  IC50: 7750 nM
[4]
  IC50: 478 nM
[1]
  IC50: 88 nM

## CCN(c1cc(-c2ccc(CN3CCOCC3)cc2)cc(C(=O)NCc2c(C)cc(C)[nH]c2=O)c1C)C1CCOCC1 [TAZEMETOSTAT]
[2]
  solubility kinetic at 1 h: 28 µM (≈ 16 µg/mL)
[5]
  remaining at 0.5 h, 1 µM: 25%
[6]
  remaining at 0.5 h, 1 µM: 39%

## Cc1cc(C)c(CNC(=O)c2cc(-c3ccc(CN4CCOCC4)cc3)cc3c2C(C)CN3C2CCCC2)c(=O)[nH]1 (stereo in doubt; 33e2)
[1]
  IC50: 448 nM

## Cc1cc(C)c(CNC(=O)c2cc(-c3cnc(N4CCNCC4)c4ccccc34)cc3c2C(C)CN3C2CCOCC2)c(=O)[nH]1 (stereo in doubt; 36e2)
[1]
  IC50: 540 nM

## Cc1cc(C)c(CNC(=O)c2cc(-c3ccc(CN4CCOCC4)cc3)cc3c2C(C)CN3C2CCOCC2)c(=O)[nH]1 (stereo in doubt; 34e1)
[2]
  solubility kinetic at 1 h: 75 µM (≈ 42.8 µg/mL)
[3]
  IC50: 3340 nM
[4]
  IC50: 975 nM
[1]
  IC50: 29 nM
[5]
  remaining at 0.5 h, 1 µM: 62%
[6]
  remaining at 0.5 h, 1 µM: 58%

## Cc1cc(C)c(CNC(=O)c2cc(-c3ccc(CN4CCOCC4)cc3)cc3c2C(C)CN3C2CCOCC2)c(=O)[nH]1 (stereo in doubt; 34e2)
[1]
  IC50: 6980 nM

## Cc1cc(C)c(CNC(=O)c2cc(-c3ccc(N4CCNCC4)nc3)cc3c2C(C)CN3C(C)C)c(=O)[nH]1 (stereo in doubt; 39e1)
[3]
  IC50: 1870 nM
[4]
  IC50: 622 nM
[1]
  IC50: 17 nM

## Cc1cc(C)c(CNC(=O)c2cc(-c3ccc(CN4CCOCC4)cc3)cc3c2C(C)CN3CC2CC2)c(=O)[nH]1 (stereo in doubt; 31e1)
[1]
  IC50: 375 nM

## Cc1cc(C)c(CNC(=O)c2cc(-c3ccc(CN4CCOCC4)cc3)cc3c2C(C)CN3C(C)C)c(=O)[nH]1 (stereo in doubt; 30e1)
[3]
  IC50: 2710 nM
[4]
  IC50: 518 nM
[1]
  IC50: 47 nM

## Cc1cc(C)c(CNC(=O)c2cc(C#N)cc3c2C(C)CN3C(C)C)c(=O)[nH]1 (stereo in doubt; 27e2)
[1]
  IC50: > 100000 nM

## Cc1cc(C)c(CNC(=O)c2cc(-c3ccc(N4CCNCC4)nc3)cc3c2C(C)CN3C2CCOCC2)c(=O)[nH]1 (stereo in doubt; 41e2)
[1]
  IC50: 2150 nM

## Cc1cc(C)c(CNC(=O)c2cc(C#N)cc3c2C(C)CN3C2CCCC2)c(=O)[nH]1 (stereo in doubt; 28e1)
[3]
  IC50: 4440 nM
[4]
  IC50: 185 nM
[1]
  IC50: 27 nM

## Cc1cc(C)c(CNC(=O)c2cc(C#N)cc3c2CCN3C2CCOCC2)c(=O)[nH]1
[1]
  IC50: 15700 nM

## Cc1cc(C)c(CNC(=O)c2cc(-c3ccc(N4CCNCC4)nc3)cc3c2C(C)CN3C(C)C)c(=O)[nH]1 (stereo in doubt; 39e2)
[1]
  IC50: 1080 nM

## Cc1cc(C)c(CNC(=O)c2cc(-c3ccc(CN4CCOCC4)cc3)cc3c2C(C)CN3C2CCCC2)c(=O)[nH]1 (stereo in doubt; 33e1)
[3]
  IC50: 2650 nM
[4]
  IC50: 902 nM
[1]
  IC50: 24 nM

## Cc1cc(C)c(CNC(=O)c2cc(C#N)cc3c2C(C)CN3C2CCCC2)c(=O)[nH]1 (stereo in doubt; 28e2)
[1]
  IC50: > 100000 nM
